ChEMBL document CHEMBL1208709, “Synthesis and pharmacological evaluation of 1,1,3-substituted urea derivatives as potent TNF-alpha production inhibitors” (2010)
The source made the active and inactive calls. The calls are words filed in the database; no cut-off is given here.

tested on: Rattus norvegicus; test: Antiinflammatory activity in po dosed Lewis rat assessed as inhibition of LPS-induced TNFalpha production administered 30 mins prior to LPS challenge measured after 1.5 hrs; assay type: functional
In short: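 Overnight-fasted male Lewis rats (seven weeks old) were dosed orally at 0.1, 0.3, 1 and 3 mg/kg, 30 min before IV LPS (E. coli 055:B5 in saline). Serum TNF-α was measured by ELISA 1.5 h post-LPS, five rats per group, mean ± SEM. Dunnett's t-test versus vehicle; ED₅₀ taken from the dose-response.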

Going from `O=C(NCCCc1ccncc1)N(CCCC1CCCCC1)CCC1CCCCC1` to `CCCCCN(CCC12CC3CC(CC(C3)C1)C2)C(=O)NCCCc1ccncc1`, the ED50 rises from 0.34 mg/kg to 1.7 mg/kg (5-fold).

tested on: Rattus norvegicus; test: Antiinflammatory activity in Lewis rat assessed as inhibition of LPS-induced TNFalpha production at 2 mg/kg, po administered 30 mins prior to LPS challenge measured after 1.5 hrs; assay type: functional

`O=C(NCCCc1ccncc1)N(CCN1CCOCC1)CCC12CC3CC(CC(C3)C1)C2` and `O=C(NCCCc1ccncc1)N(CCCN1CCOCC1)CCC12CC3CC(CC(C3)C1)C2` are the same in inhibition in vivo at 2 mg/kg: 45% for the first, 45% for the second.

Compared with `O=C(NCCCc1ccncc1)N(CCCC1CCCCC1)CCC1CCCCC1`, `O=C(NCCCc1ccncc1)N(CCCC1CCCCC1)CCC1CCCC1` is lower in inhibition in vivo at 2 mg/kg: 92% for the first, 87% for the second.

First: CCOCCN(CCC1CCCCC1)C(=O)NCCCc1ccncc1
Second: COCCOCCN(CCC1CCCCC1)C(=O)NCCCc1ccncc1
The inhibition in vivo at 2 mg/kg of the first is lower: 4% for the first, 14% for the second.

First: COCCCN(CCC1CC2CCC1C2)C(=O)NCCCc1ccncc1 (stereo unspecified)
Second: O=C(NCCCc1ccncc1)N(CCCN1CCOCC1)CCC1CC2CCC1C2 (stereo unspecified)
The inhibition in vivo at 2 mg/kg of the first is lower: 10% for the first, 44% for the second.

Compared with `O=C(NCCCc1ccncc1)N(CCC1CC2CCC1C2)CCN1CCOCC1` (stereo unspecified), `O=C(NCCCc1ccncc1)N(CCC1CCCCC1)CCN1CCOCC1` is lower in inhibition in vivo at 2 mg/kg: 55% for the first, 50% for the second.

Compared with `CCCCN(CCN1CCOCC1)C(=O)NCCCc1ccncc1`, `CCCCN(CCCN1CCOCC1)C(=O)NCCCc1ccncc1` is higher in inhibition in vivo at 2 mg/kg: 21% for the first, 32% for the second.

Going from `O=C(NCCCc1ccncc1)N(CCC1CCCCC1)CCC1CCOCC1` to `O=C(NCCCc1ccncc1)N(CCC1CCCCC1)CCC1CCCCC1`, the inhibition in vivo at 2 mg/kg rises from 38% to 91%.

Compared with `CCCCCN(CCC12CC3CC(CC(C3)C1)C2)C(=O)NCCCc1ccncc1`, `CCCCN(CCCOC)C(=O)NCCCc1ccncc1` is lower in inhibition in vivo at 2 mg/kg: 72% for the first, 21% for the second.

First: O=C(NCCCc1ccncc1)N(CCN1CCOCC1)CCN1C2CCC1CC2
Second: O=C(NCCCc1ccncc1)N(CCC1CCCCC1)CCN1C2CCC1CC2
The inhibition in vivo at 2 mg/kg of the first is lower: 8% for the first, 48% for the second.

Compared with `O=C(NCCCc1ccncc1)N(CCCC1CCCCC1)CC1CCCCC1`, `O=C(NCCCc1ccncc1)N(CCCN1CCOCC1)CCC1CCCCC1` is lower in inhibition in vivo at 2 mg/kg: 71% for the first, 43% for the second.

`COCCCN(CCC1CCCCC1)C(=O)NCCCc1ccncc1` was tested, and the inhibition was “inactive”.
For `CCCCN(CCOCC)C(=O)NCCCc1ccncc1`, the inhibition was “inactive”.
`CCOCCN(CCC1CC2CCC1C2)C(=O)NCCCc1ccncc1` (stereo unspecified) was tested, and the inhibition was “inactive”.
`O=C(NCCCc1ccncc1)N(CCC1CCOCC1)CCN1CCOCC1` was tested, and the inhibition was “inactive”.
